From ChEMBL document CHEMBL1130123, “Optimization of 3-(1H-indazol-3-ylmethyl)-1,5-benzodiazepines as potent, orally active CCK-A agonists” (J Med Chem, 1997)

Experiments:
[1] = target: T1, Gastrin/cholecystokinin type B receptor (Homo sapiens, UniProt P32239); test: In vitro for binding affinity against human cholecystokinin type B receptor.
T1 sequence (P32239 whole entry): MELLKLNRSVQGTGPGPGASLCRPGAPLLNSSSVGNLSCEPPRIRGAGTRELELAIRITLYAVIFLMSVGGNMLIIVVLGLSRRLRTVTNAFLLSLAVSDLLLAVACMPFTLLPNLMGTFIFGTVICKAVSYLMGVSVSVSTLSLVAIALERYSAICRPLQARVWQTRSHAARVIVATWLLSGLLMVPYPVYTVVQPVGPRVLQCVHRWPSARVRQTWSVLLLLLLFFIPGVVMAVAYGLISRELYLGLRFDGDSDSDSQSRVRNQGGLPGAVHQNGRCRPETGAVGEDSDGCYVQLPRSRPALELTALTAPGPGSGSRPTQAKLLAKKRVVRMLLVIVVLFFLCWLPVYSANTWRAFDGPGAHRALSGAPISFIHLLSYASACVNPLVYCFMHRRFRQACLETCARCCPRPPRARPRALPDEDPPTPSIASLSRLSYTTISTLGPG

[2] = target: T2, Cholecystokinin receptor type A (Homo sapiens, UniProt P32238); test: In vitro for binding affinity against human cholecystokinin type A receptor.
T2 sequence (P32238 whole entry): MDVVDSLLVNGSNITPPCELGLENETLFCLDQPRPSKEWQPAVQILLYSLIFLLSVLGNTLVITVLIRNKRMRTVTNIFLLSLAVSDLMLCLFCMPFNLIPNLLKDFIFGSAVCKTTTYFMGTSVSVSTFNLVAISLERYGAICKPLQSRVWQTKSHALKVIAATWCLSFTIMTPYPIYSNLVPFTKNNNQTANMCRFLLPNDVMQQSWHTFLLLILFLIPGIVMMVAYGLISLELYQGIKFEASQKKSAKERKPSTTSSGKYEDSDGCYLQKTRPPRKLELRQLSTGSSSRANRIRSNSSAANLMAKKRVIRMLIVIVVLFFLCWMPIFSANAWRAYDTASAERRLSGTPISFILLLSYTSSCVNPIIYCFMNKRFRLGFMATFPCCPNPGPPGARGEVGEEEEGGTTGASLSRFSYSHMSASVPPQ

Cavia porcellus [3] = organism: Cavia porcellus; test: In vitro functional agonist activity in the isolated guinea pig gall bladder, concentration at which 50% of the maximal contraction observed was reported.; settings: read-out: ED50 (the source's name)
Cavia porcellus [4] = organism: Cavia porcellus; test: In vitro functional efficacy relative to CCK-8 in inducing contraction of the isolated guinea pig gallbladder (GPGB) at a 1 uM concentration.
Method in brief: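 Isolated guinea pig gallbladder, ligand 1 μM, 30 min at 37 °C; maximal contraction expressed relative to CCK-8 (1 μM) = 100%; values ± 5%.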

Mus musculus [5] = test: Intraperitoneal dose that produces a half maximal response in mouse gall bladder emptying assay (in vivo); assay type: functional; settings: ip
Mus musculus [6] = test: Maximal response at 1 nmol/kg intraperitoneal dose; assay type: functional
Mus musculus [7] = test: Maximal response at 1 nmol/kg peroral dose; assay type: functional
Mus musculus [8] = test: Peroral dose that produces a half maximal response in mouse gall bladder emptying assay (in vivo); assay type: functional; settings: po
Rattus norvegicus [9] = test: (§1) Maximal response at 0.5 umol/kg intraperitoneal dose; assay type: functional
Rattus norvegicus [10] = test: Anorectic potency in rat was tested and intraperitoneal dose that produces a half maximal response (in vivo); assay type: functional; settings: ip
[11] = Total body clearance at an intravenous dose of 6.3 mg/kg in rat; assay type: ADME, organism-based; parameters: dose 6.3 mg/kg, route intravenous; settings: in vivo
[12] = Maximum concentration at an intraduodenal dose of 6.6 mg/kg in rat; assay type: ADME, organism-based; parameters: dose 6.6 mg/kg, route intraduodenal; settings: in vivo
[13] = Maximum concentration at an peroral dose of 6.2 mg/kg in rat; assay type: ADME, organism-based; parameters: dose 6.2 mg/kg, route oral; settings: in vivo, po
[14] = Oral bioavailability in Long-Evans rats at an intraduodenal dose of 6.6 mg/kg; assay type: ADME, organism-based; settings: rat, in vivo, other: intraduodenal
[15] = Oral bioavailability in Long-Evans rats at an intravenous dose of 6.3 mg/kg; Not active; assay type: ADME, organism-based; settings: rat, in vivo
[16] = Oral bioavailability in Long-Evans rats at an peroral dose of 6.2 mg/kg; assay type: ADME, organism-based; settings: rat, in vivo
[17] = Volume of distribution at steady state at an intravenous dose of 6.3 mg/kg in rat; assay type: ADME, organism-based; parameters: dose 6.3 mg/kg, route intravenous; settings: in vivo, read-out: Vss
Mus musculus [18] = test: maximal response at 1 nmol/kg peroral dose; assay type: functional
[19] = Maximum concentration at an intravenous dose of 6.3 mg/kg; assay type: ADME, organism-based; parameters: dose 6.3 mg/kg, route intravenous; settings: rat, in vivo
[20] = Half life period at an intravenous dose of 6.3 mg/kg in rat; assay type: ADME, organism-based; parameters: dose 6.3 mg/kg, route intravenous; settings: in vivo
[21] = Total body clearance at an intravenous dose of 5.5 mg/kg in rat; assay type: ADME, organism-based; parameters: dose 5.5 mg/kg, route intravenous; settings: in vivo
[22] = Maximum concentration at an intravenous dose of 5.5 mg/kg in rat; assay type: ADME, organism-based; parameters: dose 5.5 mg/kg, route intravenous; settings: in vivo
[23] = Maximum concentration at an peroral dose of 6.3 mg/kg in rat; assay type: ADME, organism-based; parameters: dose 6.3 mg/kg, route oral; settings: in vivo, po
[24] = Oral bioavailability in Long-Evans rats at an peroral dose of 6.3 mg/kg; assay type: ADME, organism-based; settings: rat, in vivo
[25] = Half life period at an intravenous dose of 5.5 mg/kg in rat; assay type: ADME, organism-based; parameters: dose 5.5 mg/kg, route intravenous; settings: in vivo
[26] = Volume of distribution at steady state at an intravenous dose of 5.5 mg/kg in rat; assay type: ADME, organism-based; parameters: dose 5.5 mg/kg, route intravenous; settings: in vivo, read-out: Vss
Mus musculus [27] = test: as §1; assay type: functional

Structure (SMILES) | IC50 [1] [nM] | IC50 [2] [nM] | EC50 (Cavia porcellus [3]) [nM] | Max (Cavia porcellus [4]) [%] | Max (Mus musculus [6]) [%] | also measured
CC(C)N(C(=O)CN1C(=O)C(Cc2n[nH]c3ccccc23)C(=O)N(c2ccccc2)c2ccccc21)c1ccc(C(F)(F)F)cc1 (stereo unspecified) | 1660 | 661 | 230 | 80 | – | –
COc1ccc(N(C(=O)CN2C(=O)C(Cc3coc4ccccc34)C(=O)N(c3ccccc3)c3ccccc32)C(C)C)cc1 (stereo unspecified) | – | – | – | 40 | – | –
CC(C)N(C(=O)CN1C(=O)C(Cc2n[nH]c3ccccc23)C(=O)N(c2ccccc2)c2ccccc21)c1ccc(F)cc1 (stereo unspecified) | 479 | 138 | 60 | 100 | – | –
COc1ccc(N(C(=O)CN2C(=O)C(Cc3cc(-c4ccccc4)[nH]n3)C(=O)N(c3ccccc3)c3ccccc32)C(C)C)cc1 (stereo unspecified) | – | – | – | 20 | – | –
COc1ccc(N(C(=O)CN2C(=O)C(Cc3nn(C)c4ccccc34)C(=O)N(c3ccccc3)c3ccccc32)C(C)C)cc1 (stereo unspecified) | – | – | – | – | 83 | ED50 (Mus musculus [5]): 0.0008 µmol/kg; Max (Mus musculus [7]): 84%; ED50 (Mus musculus [8]): 0.03 µmol/kg; Max (Rattus norvegicus [9]): 98%; ED50 (Rattus norvegicus [10]): 0.22 µmol/kg
COc1ccc(N(C(=O)CN2C(=O)C(Cc3[nH]nc4c3CCCC4)C(=O)N(c3ccccc3)c3ccccc32)C(C)C)cc1 (stereo unspecified) | 2950 | 129 | 300 | 80 | – | –
COc1ccc(N(C(=O)CN2C(=O)C(Cc3n[nH]c4ccccc34)C(=O)N(c3ccccc3)c3ccccc32)C(C)C)cc1 (stereo unspecified) | – | – | – | – | 97 | clearance [11]: 38 mL/min/kg; Cmax [12]: 193 ng/mL; Cmax [13]: 20 ng/mL; bioavailability [14]: 16%; F [15]: Not Active; bioavailability [16]: 8%; Vd [17]: 5.17 L/kg; ED50 (Mus musculus [5]): 0.0002 µmol/kg; Max (Mus musculus [18]): 89%; ED50 (Mus musculus [8]): 0.01 µmol/kg; Cmax [19]: 2100 ng/mL; Max (Rattus norvegicus [9]): 98%; half-life [20]: 2.1 h; ED50 (Rattus norvegicus [10]): 0.05 µmol/kg
COc1ccc(N(C(=O)CN2C(=O)C(Cc3n[nH]c4ccccc34)(OC)C(=O)N(c3ccccc3)c3ccccc32)C(C)C)cc1 (stereo unspecified) | 3630 | 14.5 | 70 | 70 | 89 | clearance [21]: 35 mL/min/kg; Cmax [22]: 4900 ng/mL; Cmax [23]: 90 ng/mL; bioavailability [24]: 5%; half-life [25]: 3.4 h; Vd [26]: 7.63 L/kg; ED50 (Mus musculus [5]): 0.0003 µmol/kg; Max (Mus musculus [7]): 72%; ED50 (Mus musculus [8]): 0.1 µmol/kg; Max (Mus musculus [27]): 52%
COc1ccc(N(C(=O)CN2C(=O)C(Cc3nsc4ccccc34)C(=O)N(c3ccccc3)c3ccccc32)C(C)C)cc1 (stereo unspecified) | – | – | – | 30 | – | –
CSCC[C@H](NC(=O)[C@H](Cc1ccc(OS(=O)(=O)O)cc1)NC(=O)[C@@H](N)CC(=O)O)C(=O)NCC(=O)N[C@@H](Cc1c[nH]c2ccccc12)C(=O)N[C@@H](CCSC)C(=O)N[C@@H](CC(=O)O)C(=O)N[C@@H](Cc1ccccc1)C(N)=O [SINCALIDE] | – | – | – | – | 95 | Max (Rattus norvegicus [9]): 95%; ED50 (Rattus norvegicus [10]): 0.03 µmol/kg
COc1ccc(N(C(=O)CN2C(=O)C(C)(Cc3cn(C)c4ccccc34)C(=O)N(c3ccccc3)c3ccccc32)C(C)C)cc1 (stereo unspecified) | – | 17.8 | – | 40 | – | –
CC(C)(C)N(C(=O)CN1C(=O)C(Cc2n[nH]c3ccccc23)C(=O)N(c2ccccc2)c2ccccc21)c1ccccc1 (stereo unspecified) | – | 891 | 110 | 90 | – | –
COc1ccc(N(C(=O)CN2C(=O)C(Cc3n[nH]c4ccc(F)cc34)C(=O)N(c3ccccc3)c3ccccc32)C(C)C)cc1 (stereo unspecified) | 2510 | 42.7 | 40 | 90 | – | –
COc1ccc(N(C(=O)CN2C(=O)C(Cc3c[nH]c4ccccc34)C(=O)N(c3ccccc3)c3ccccc32)C(C)C)cc1 (stereo unspecified) | – | – | – | – | 90 | ED50 (Mus musculus [5]): 0.0038 µmol/kg; Max (Mus musculus [7]): 74%; ED50 (Mus musculus [8]): 0.1 µmol/kg
COc1ccc(N(C(=O)CN2C(=O)C(Cc3noc4ccccc34)C(=O)N(c3ccccc3)c3ccccc32)C(C)C)cc1 (stereo unspecified) | 174000 | 89.1 | 130 | 80 | – | –
